According to ChEMBL document CHEMBL1153346, “Structure-activity study of pentamidine analogues as antiprotozoal agents” (J Med Chem, 2009):
Calls of active or inactive are those of the source. The rule behind the calls is not given here.

Tests used:
[1] = system: Trypanosoma brucei rhodesiense; experiment: Antiprotozoal activity against Trypanosoma brucei rhodesiense STIB900 trypomastigotes after 70 hrs by alamar blue assay; type: functional, organism-based
Method in brief: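 Bloodstream forms, 2000 per well, in MEM with Earle's salts plus 0.2 mM 2-mercaptoethanol, 1 mM pyruvate, 0.5 mM hypoxanthine and 15% heat-inactivated horse serum. Exposed to serial dilutions (DMSO ≤1%) for 70 h at 37 °C in 5% CO₂. Resazurin then added for a further 2-6 h. IC50 from sigmoidal curves; two independent runs in duplicate.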

[2] = Selectivity index, ratio of IC50 for rat L6 cells to IC50 for Trypanosoma brucei rhodesiense STIB900 trypomastigotes; type: toxicity, cell-based; conditions: read-out: Ratio IC50
Method in brief: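 Ratio of L6 IC50 to STIB900 IC50. L6 cells: 4000/well in RPMI 1640 with 10% FBS, 70 h at 37 °C. Bloodstream forms: 2000/well in supplemented MEM with 15% horse serum, 70 h at 37 °C. Both read by Alamar blue fluorescence; IC50s from sigmoidal curves, two independent runs in duplicate.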

[3] = system: Trypanosoma brucei rhodesiense; experiment: Antitrypanosomal activity against Trypanosoma brucei rhodesiense STIB900 trypomastigotes infected in NMRI mouse assessed as mouse survival at 20 mg/kg, ip administered from day 3 to day 6 postinfection; type: functional; conditions: route intraperitoneal
Method in brief: (§1)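 STIB900 acute mouse model. Dosing was intraperitoneal, daily for four days, in DMSO diluted with water to 10% final DMSO. An infected untreated control group was kept. Tail blood was checked for parasitemia to day 60, and deaths were recorded to give mean survival days. Mice surviving and aparasitemic at day 60 counted as cured.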

Plasmodium falciparum = experiment: Antiprotozoal activity after 48 hrs against chloroquine-resistant Plasmodium falciparum K1 infected erythrocytes by [3H]hypoxanthine uptake; type: functional, organism-based
Method in brief: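 Erythrocytic stages in infected human red cells (hematocrit 1.25%, parasitemia 0.3%) in supplemented RPMI 1640 with Albumax II. Serial dilutions incubated at 37 °C in 93% N2/4% CO2/3% O2. [3H]-hypoxanthine (0.5 µCi/well) added at 48 h, then 24 h more. Incorporation counted by scintillation. IC50 from sigmoidal curves; two independent runs in duplicate.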

[4] = system: Trypanosoma brucei rhodesiense; experiment: Antitrypanosomal activity against Trypanosoma brucei rhodesiense STIB900 trypomastigotes infected in NMRI mouse assessed as survival and aparasitemic condition at 10 mg/kg, ip administered from day 3 to day 6 postinfection measured after 60 days postinfection; type: functional, organism-based; design: dose 10 mg/kg
Method in brief: (§2)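 STIB900 acute mouse model with 4 mice per group. Compound in DMSO diluted with water to a final 10% DMSO, given intraperitoneally once daily for four days. An infected, untreated control group was included. Tail blood checked for parasitemia until day 60. Mice alive and aparasitemic at day 60 counted as cured; deaths recorded for mean survival time.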

[5] = Selectivity index, ratio of IC50 for rat L6 cells to IC50 for Leishmania donovani MHOM/SD/62/1S-CL2D axenic amastigotes; type: toxicity, cell-based; conditions: read-out: Ratio IC50
Method in brief: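 Amastigotes: 6 × 10⁴ parasites/well with 2-fold dilutions, 72 h at 37 °C in 5% CO2. Growth read by tetrazolium CellTiter absorbance at 490 nm; IC50 from a four-parameter dose-response fit.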

L6 = experiment: Cytotoxicity against rat L6 cells after 70 hrs by alamar blue assay; type: cell-based; conditions: L6, 70 h
Method in brief: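 L6 rat myoblasts, 4000 per well, in RPMI 1640 with 2 mM L-glutamine, HEPES, NaHCO₃ and 10% FBS. Exposed to serial dilutions (DMSO ≤1%) for 70 h at 37 °C in humidified 5% CO₂. Resazurin then added for 2-3 h; fluorescence read at ex 536/em 588 nm. IC50 from sigmoidal curves; two independent runs in duplicate.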

[6] = system: Trypanosoma brucei rhodesiense; experiment: Antitrypanosomal activity against Trypanosoma brucei rhodesiense STIB900 trypomastigotes infected in NMRI mouse assessed as mouse survival at 10 mg/kg, ip administered from day 3 to day 6 postinfection; type: functional; conditions: route intraperitoneal; method in brief: as §1
Leishmania donovani = experiment: Antiprotozoal activity against Leishmania donovani MHOM/SD/62/1S-CL2D axenic amastigotes after 72 hrs; type: functional, organism-based
Method in brief: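 L. donovani axenic amastigotes, adapted from promastigotes and grown in amastigote medium at 37 °C. 6 × 10⁴ parasites per well with 2-fold compound dilutions (DMSO ≤1%), incubated 72 h at 37 °C in humidified 5% CO₂. Growth read by tetrazolium (CellTiter) absorbance at 490 nm. IC50 from a four-parameter dose-response fit. Average of duplicate determinations.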

[7] = Selectivity index, ratio of IC50 for rat L6 cells to IC50 for chloroquine-resistant Plasmodium falciparum K1; type: toxicity, cell-based; conditions: read-out: Ratio IC50
Method in brief: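 Ratio of L6 IC50 to K1 IC50. L6 cells: Alamar blue assay after 70 h, 37 °C. K1: [3H]-hypoxanthine incorporation in infected red cells over 48 + 24 h at 37 °C under low O2. IC50s from sigmoidal curves, two independent runs in duplicate.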

Mus musculus = experiment: Toxicity in NMRI mouse infected with Trypanosoma brucei rhodesiense STIB900 trypomastigotes at 20 mg/kg, ip administered from day 3 to day 6 postinfection; type: organism-based; design: dose 20 mg/kg, route intraperitoneal; conditions: in vivo
[8] = system: Trypanosoma brucei rhodesiense; experiment: Antitrypanosomal activity against Trypanosoma brucei rhodesiense STIB900 trypomastigotes infected in NMRI mouse assessed as survival and aparasitemic condition at 20 mg/kg, ip administered from day 3 to day 6 postinfection measured after 60 days postinfection; type: functional, organism-based; design: dose 20 mg/kg; method in brief: as §2
[9] = system: Trypanosoma brucei rhodesiense; experiment: Antitrypanosomal activity against Trypanosoma brucei rhodesiense STIB900 trypomastigotes infected in NMRI mouse assessed as survival and aparasitemic condition at 5 mg/kg, ip administered from day 3 to day 6 postinfection measured after 60 days postinfection; type: functional, organism-based; design: dose 5 mg/kg; method in brief: as §2
[10] = system: Trypanosoma brucei rhodesiense; experiment: Antitrypanosomal activity against Trypanosoma brucei rhodesiense STIB900 trypomastigotes infected in NMRI mouse assessed as mouse survival at 5 mg/kg, ip administered from day 3 to day 6 postinfection; type: functional; conditions: route intraperitoneal; method in brief: as §1
[11] = system: Trypanosoma brucei rhodesiense; experiment: Antitrypanosomal activity against Trypanosoma brucei rhodesiense STIB900 trypomastigotes infected in NMRI mouse assessed as mouse survival at 8 mg/kg, ip administered from day 3 to day 6 postinfection; type: functional; conditions: route intraperitoneal
[12] = system: Trypanosoma brucei rhodesiense; experiment: Antitrypanosomal activity against Trypanosoma brucei rhodesiense STIB900 trypomastigotes infected in NMRI mouse assessed as survival and aparasitemic condition at 8 mg/kg, ip administered from day 3 to day 6 postinfection measured after 60 days postinfection; type: functional, organism-based; design: dose 8 mg/kg
[13] = system: Trypanosoma brucei rhodesiense; experiment: Antitrypanosomal activity against Trypanosoma brucei rhodesiense STIB900 trypomastigotes infected in NMRI mouse assessed as mouse survival at 1 mg/kg, ip administered from day 3 to day 6 postinfection; type: functional; conditions: route intraperitoneal
[14] = system: Trypanosoma brucei rhodesiense; experiment: Antitrypanosomal activity against Trypanosoma brucei rhodesiense STIB900 trypomastigotes infected in NMRI mouse assessed as survival and aparasitemic condition at 2 mg/kg, ip administered from day 3 to day 6 postinfection measured after 60 days postinfection; type: functional, organism-based; design: dose 2 mg/kg
[15] = system: Trypanosoma brucei rhodesiense; experiment: Antitrypanosomal activity against Trypanosoma brucei rhodesiense STIB900 trypomastigotes infected in NMRI mouse assessed as mouse survival at 2 mg/kg, ip administered from day 3 to day 6 postinfection; type: functional; conditions: route intraperitoneal

Row | Compound | IC50 [1] [nM] | selectivity ratio [2] | Survival [3] [days] | IC50 (Plasmodium falciparum) [nM] | Activity [4] | selectivity ratio [5] | IC50 (L6) [nM] | Survival [6] [days] | IC50 (Leishmania donovani) [nM] | selectivity ratio [7] | Activity (Mus musculus) | Activity [8] | Activity [9] | Survival [10] [days] | Survival [11] [days] | Activity [12] | Survival [13] [days] | Activity [14] | Survival [15] [days]
1 | Cl.Cl.Cl.Cl.N=C(N)c1ccc(OCCCCOc2ccc(C(=N)N)cc2Cl)c(Cl)c1 | 42 | 260 | >41.5 | 19 | inactive | 5 | 10900 | 22 | 2130 | 574 |  |  |  |  |  |  |  |  | 
2 | CCOC(=O)c1cc(C(=N)NC(C)C)ccc1OCCCCCOc1ccc(C(=N)NC(C)C)cc1C(=O)OCC.Cl.Cl | 51 | > 2740 | 5.5 | 13 |  | 2 | > 140000 |  | 55900 | > 10800 | Toxic | inactive |  |  |  |  |  |  | 
3 | COc1cc(C2=NCCN2)ccc1OCCCCOc1ccc(C2=NCCN2)cc1OC.Cl.Cl | 68 | > 2410 |  | 20 | inactive | > 4 | > 164000 | 18.3 | 38900 | > 8200 |  |  |  |  |  |  |  |  | 
4 | Cl.Cl.N=C(N)c1ccc(OCCCOc2ccc(C(=N)N)cc2Br)c(Br)c1 | 19 | 337 |  | 16 |  | 5 | 6400 |  | 1170 | 400 |  |  | inactive | 13 |  |  |  |  | 
5 | Cl.Cl.c1cc(C2=NCCN2)ccc1OCCCCOc1ccc(C2=NCCN2)cc1 | 244 | 257 | >41.5 | 31 |  | 20 | 62700 |  | 3060 | 2020 |  |  | inactive | 7.8 |  |  |  |  | 
6 | COc1cc(C(=N)N)ccc1OCCCCOc1ccc(C(=N)N)cc1OC.Cl.Cl | 270 | > 693 |  | 44 | inactive | > 5 | > 187000 | 17.5 | 38100 | > 4250 |  |  |  |  |  |  |  |  | 
7 | COc1cc(C2=NCCN2)ccc1OCCCCCOc1ccc(C2=NCCN2)cc1OC.Cl.Cl | 40 | > 3950 |  | 19 | inactive | > 4 | > 158000 | >31.8 | 36300 | > 8320 |  |  |  |  |  |  |  |  | 
8 | Cl.Cl.c1cc(C2=NCCN2)ccc1OCCCOc1ccc(C2=NCCN2)cc1 | 110 | 685 | >51 | 10 | inactive | 26 | 75300 | 22.8 | 2880 | 7530 |  |  |  |  |  |  |  |  | 
9 | Cl.Cl.N=C(N)c1cccc(OCCCCOc2cccc(C(=N)N)c2)c1 | 56 | 286 | >43 | 21 | inactive | 4 | 16000 | 20 | 4460 | 762 |  |  |  |  |  |  |  |  | 
10 | Nc1nc(N)nc(Nc2ccc([As]3SCC(CO)S3)cc2)n1 (centres undefined) [MELARSOPROL] |  |  |  |  |  |  |  |  |  |  |  |  |  |  | >60 | Active | >51.5 | Active | >60
11 | Cl.Cl.Cl.Cl.N=C(N)c1ccc(OCCCOc2ccc(C(=N)N)cc2Cl)c(Cl)c1 | 4 | 6200 |  | 19 |  | 16 | 24800 |  | 1560 | 1300 |  |  | Active | >60 |  |  |  |  | 
12 | COc1cc(C(=N)N)ccc1OCCCCCOc1ccc(C(=N)N)cc1OC.Cl.Cl | 10 | 16200 |  | 21 |  | 7 | 162000 |  | 24000 | 7710 |  |  | inactive | 26 |  |  |  |  | 
